41 compounds from ChEMBL document CHEMBL1287773, “4-aryl piperazine and piperidine amides as novel mGluR5 positive allosteric modulators” (Bioorg Med Chem Lett, 2010) can be followed below.

SMILES strings stand for the structures.

The target in series [1] is Metabotropic glutamate receptor 5 (Homo sapiens, UniProt P41594). Briefly: Positive allosteric modulation of human mGluR5 expressed in HEK293 cells assessed as Ca2+ influx by FLIPR assay. It counts as functional, cell-based. The procedure, abridged: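 HEK293 cells stably expressing human mGluR5 d isoform, plated the day before at 25,000 cells/well in DMEM with 10% dialyzed FBS. Loaded 1 h at 37 °C with 4.3 uM Fluo-4 AM in HBSS/20 mM HEPES/1 mM probenecid, pH 7.4, then washed. Eleven-concentration series added, agonist read 1 min; after 15 min, EC20 L-glutamate (final 200-300 nM) added, Ca2+ read 1 min.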
Chain of Metabotropic glutamate receptor 5 (P41594 whole entry, canonical isoform): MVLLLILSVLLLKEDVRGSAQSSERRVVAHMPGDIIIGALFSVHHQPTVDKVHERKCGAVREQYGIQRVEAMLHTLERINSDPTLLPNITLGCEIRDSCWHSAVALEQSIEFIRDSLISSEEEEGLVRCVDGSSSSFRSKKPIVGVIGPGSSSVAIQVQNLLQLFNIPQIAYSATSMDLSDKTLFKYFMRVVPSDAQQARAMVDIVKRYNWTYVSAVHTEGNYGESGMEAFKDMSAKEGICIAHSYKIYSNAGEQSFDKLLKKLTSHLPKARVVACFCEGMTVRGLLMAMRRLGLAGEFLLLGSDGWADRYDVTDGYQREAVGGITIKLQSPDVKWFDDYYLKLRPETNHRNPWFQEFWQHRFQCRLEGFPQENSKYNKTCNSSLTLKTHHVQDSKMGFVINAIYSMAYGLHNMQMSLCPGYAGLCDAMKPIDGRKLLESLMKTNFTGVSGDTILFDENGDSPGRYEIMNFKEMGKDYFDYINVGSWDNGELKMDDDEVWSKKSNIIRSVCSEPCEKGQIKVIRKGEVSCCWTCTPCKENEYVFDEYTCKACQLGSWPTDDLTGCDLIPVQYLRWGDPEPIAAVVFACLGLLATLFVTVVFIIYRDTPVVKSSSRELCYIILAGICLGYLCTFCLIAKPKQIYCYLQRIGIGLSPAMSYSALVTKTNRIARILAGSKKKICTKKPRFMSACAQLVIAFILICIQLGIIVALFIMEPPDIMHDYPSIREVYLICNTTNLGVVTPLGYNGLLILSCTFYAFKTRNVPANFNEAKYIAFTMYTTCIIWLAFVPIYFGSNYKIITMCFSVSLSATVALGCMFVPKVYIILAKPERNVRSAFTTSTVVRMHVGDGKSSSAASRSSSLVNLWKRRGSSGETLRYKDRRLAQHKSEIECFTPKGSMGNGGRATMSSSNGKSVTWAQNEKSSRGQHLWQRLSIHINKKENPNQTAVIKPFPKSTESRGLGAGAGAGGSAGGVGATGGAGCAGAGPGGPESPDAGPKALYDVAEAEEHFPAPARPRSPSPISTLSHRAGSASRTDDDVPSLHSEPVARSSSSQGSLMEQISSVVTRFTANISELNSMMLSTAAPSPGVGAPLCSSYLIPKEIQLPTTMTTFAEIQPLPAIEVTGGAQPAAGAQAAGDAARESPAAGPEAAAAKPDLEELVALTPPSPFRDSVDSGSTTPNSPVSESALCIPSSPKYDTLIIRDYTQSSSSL

The nature of series [2]: Intrinsic clearance in human liver microsome assessed as per mg of protein. It counts as ADME. The following applies: liver microsomes. (Microsomes from liver hold many membrane-bound enzymes, among them those of drug oxidation.)
Series [3] is described as follows: Clearance in dog plasma. It counts as ADME, organism-based, Canis lupus familiaris.
Series [4] in a line: Ratio of drug level in brain to plasma in rat. It counts as ADME, organism-based. The following applies: brain and plasma, read-out: BPR.
Series [5] in a line: Oral bioavailability in rat. It counts as ADME, organism-based. The following applies: in vivo.
The nature of series [6]: Half life in rat. It counts as ADME, organism-based. The following applies: in vivo.
Series [7] is described as follows: Volume of distribution in rat. It counts as ADME, organism-based. The settings on record: in vivo.
Series [8] in a line: Half life in dog. It counts as ADME, organism-based, Canis lupus familiaris. The settings on record: in vivo.
Series [9] in a line: Oral bioavailability in dog. It counts as ADME, organism-based, Canis lupus familiaris. The settings on record: in vivo.
Series [10] can be described thus: Clearance in rat plasma. It counts as ADME, organism-based.
For series [11], the target named is Metabotropic glutamate receptor 5 (Rattus norvegicus) (UniProt P31424). Briefly: Displacement of [3H]-MPEP from rat mGluR5. (In general: Loss of bound radioactivity is the signal in a displacement assay; it reports binding, not function.)
Chain of Metabotropic glutamate receptor 5 (Rattus norvegicus) (P31424 whole entry, looked up): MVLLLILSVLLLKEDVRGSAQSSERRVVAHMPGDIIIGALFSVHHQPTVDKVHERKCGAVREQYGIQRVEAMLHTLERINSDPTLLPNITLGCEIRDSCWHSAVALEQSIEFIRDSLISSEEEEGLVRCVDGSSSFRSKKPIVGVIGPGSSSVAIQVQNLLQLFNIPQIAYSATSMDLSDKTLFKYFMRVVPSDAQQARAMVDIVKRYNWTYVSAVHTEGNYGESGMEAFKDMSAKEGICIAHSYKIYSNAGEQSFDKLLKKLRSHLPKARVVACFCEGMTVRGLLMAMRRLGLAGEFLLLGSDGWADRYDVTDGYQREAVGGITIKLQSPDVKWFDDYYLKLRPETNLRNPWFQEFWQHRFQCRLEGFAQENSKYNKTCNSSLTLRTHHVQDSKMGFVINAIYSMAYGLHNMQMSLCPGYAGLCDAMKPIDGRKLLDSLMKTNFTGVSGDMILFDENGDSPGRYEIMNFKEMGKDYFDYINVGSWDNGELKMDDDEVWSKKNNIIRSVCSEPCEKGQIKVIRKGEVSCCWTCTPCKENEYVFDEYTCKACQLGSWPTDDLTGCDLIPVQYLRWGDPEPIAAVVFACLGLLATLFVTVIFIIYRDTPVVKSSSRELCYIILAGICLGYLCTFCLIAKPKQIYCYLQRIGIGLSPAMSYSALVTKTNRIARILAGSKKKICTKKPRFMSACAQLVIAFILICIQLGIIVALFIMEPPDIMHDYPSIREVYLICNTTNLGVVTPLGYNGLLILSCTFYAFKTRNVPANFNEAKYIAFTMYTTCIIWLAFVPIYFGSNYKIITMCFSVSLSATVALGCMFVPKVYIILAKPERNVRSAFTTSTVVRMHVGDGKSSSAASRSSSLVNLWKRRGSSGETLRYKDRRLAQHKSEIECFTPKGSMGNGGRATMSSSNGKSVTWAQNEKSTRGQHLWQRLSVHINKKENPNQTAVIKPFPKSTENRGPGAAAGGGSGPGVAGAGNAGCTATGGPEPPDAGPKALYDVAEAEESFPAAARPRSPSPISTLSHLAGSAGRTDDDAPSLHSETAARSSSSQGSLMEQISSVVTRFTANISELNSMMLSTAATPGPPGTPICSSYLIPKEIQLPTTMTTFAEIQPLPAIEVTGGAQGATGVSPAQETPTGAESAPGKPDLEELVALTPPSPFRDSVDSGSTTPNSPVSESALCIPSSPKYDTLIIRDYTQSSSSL
Series [12] in a line: Volume of distribution in dog. It counts as ADME, organism-based, Canis lupus familiaris. The following applies: in vivo.

Consider `O=C(COCc1ccncc1)N1CCN(c2ccc(Cl)cc2)CC1`, for which the EC50 in series [1] is 1300 nM. Also, the microsomal CLint in series [2] amounted to 17 µL/min/mg.

As to `O=C(COCc1ccncc1)N1CCN(c2ccc(F)cc2Cl)CC1`, the figures for the clearance in series [3] and in series [10] were 38.5 mL/min/kg and 55 mL/min/kg, respectively. In series [4], the Kp turned out to be 4.6. Further, the 50% effective concentration (EC50) in series [1] was found to be 550 nM. Further, the microsomal CLint in [2] was 29 µL/min/mg. Further, the values for the bioavailability in series [5] and in series [9] were 41% and 37%, respectively. In addition, the half-life was 7.3 h in [6] and 2.9 h in series [8]. The Vd in series [7] worked out at 4.8 L/kg; in series [12], 3.2 L/kg. Moreover, in series [11], the Ki amounted to 2370 nM.

As for `O=C(COCc1ccncc1)N1CCN(c2ccc(Cl)cc2F)CC1`, the EC50 in series [1] came out at 600 nM. For the same compound, in series [2], the microsomal CLint worked out at 38 µL/min/mg.

In the case of `Cc1cc(Cl)ccc1N1CCN(C(=O)COCc2ccncc2)CC1`, the EC50 in series [1] was determined as 240 nM. Moreover, the microsomal CLint in series [2] was 68 µL/min/mg.

As to `O=C(COCc1ccncc1)N1CCN(c2ccc(Cl)cc2Cl)CC1`, the EC50 in series [1] stood at 180 nM. Also, the intrinsic clearance (microsomal CLint) in [2] was 76 µL/min/mg.

Consider `O=C(COCc1ccncc1)N1CCN(c2ccc(F)cc2F)CC1`, for which the EC50 in series [1] is 4600 nM. Further, the microsomal CLint in series [2] amounted to 22 µL/min/mg.

In the case of `O=C(COCc1ccncc1)N1CCN(c2cc(Cl)ccn2)CC1`, in series [1], the EC50 is 4200 nM. Also, in series [2], the microsomal CLint is 4 µL/min/mg.

With `O=C(COCc1ccncc1)N1CCC(c2ccc(Cl)cc2)CC1`, the concentration for a half-maximal effect (EC50) in [1] amounted to 680 nM. Also, the microsomal CLint in series [2] is 41 µL/min/mg.

Consider `O=C(COCc1ccncc1)N1CCC(c2ccc(F)cc2Cl)CC1`, for which, in series [1], the EC50 came out at 370 nM. Besides, the microsomal CLint in [2] was found to be 56 µL/min/mg.

On to `O=C(COCc1ccncc1)N1CCC(c2ccc(Cl)cc2Cl)CC1`, for which the EC50 in series [1] is 390 nM. For the same compound, the microsomal CLint in [2] came to 96 µL/min/mg.

`O=C(COCc1ccncc1)N1CCC(F)(c2ccc(Cl)cc2)CC1`: the EC50 in series [1] was 800 nM. In addition, in series [2], the intrinsic clearance (microsomal CLint) is 45 µL/min/mg.

On to `CC1(c2ccc(Cl)cc2)CCN(C(=O)COCc2ccncc2)CC1`, for which the EC50 in [1] is 2100 nM.

Take `O=C(COCc1ccncc1)N1CCC(F)(c2ccc(F)cc2Cl)CC1`: in series [1], the EC50 turned out to be 6600 nM.

For `Fc1ccc(C2CCN(C(=S)COCc3ccncc3)CC2)c(Cl)c1`, the EC50 in series [1] is above 10600 nM.

Consider `Clc1ccc(N2CCN(CCOCc3ccccc3)CC2)c(Cl)c1`, for which, in [1], the EC50 is above 25000 nM.

Regarding `O=C(CCCc1ccncc1)N1CCN(c2ccc(Cl)cc2Cl)CC1`, the EC50 in series [1] came to 5300 nM.

For `O=C(CNCc1ccncc1)N1CCN(c2ccc(Cl)cc2Cl)CC1`, the concentration giving a half-maximal response (EC50) in [1] was 8500 nM.

`CN(CC(=O)N1CCN(c2ccc(Cl)cc2Cl)CC1)Cc1ccncc1`: the EC50 in series [1] was above 25000 nM.

With `O=C(CSCc1ccccc1)N1CCN(c2ccc(Cl)cc2Cl)CC1`, the 50% effective concentration (EC50) in series [1] worked out at 7100 nM.

For `O=C(CSc1ccccc1)N1CCN(c2ccc(Cl)cc2Cl)CC1`, the EC50 in series [1] is above 25000 nM.

`C[C@@H](OCc1ccncc1)C(=O)N1CCC(c2ccc(Cl)cc2F)CC1`: the EC50 in series [1] is above 25000 nM.

For the compound `O=C(COCc1ccccn1)N1CCN(c2ccc(Cl)cc2Cl)CC1`, in series [1], the EC50 was 310 nM. Moreover, in series [2], the microsomal CLint was found to be 94 µL/min/mg.

Consider `O=C(COCc1cccnc1)N1CCN(c2ccc(Cl)cc2Cl)CC1`, for which the EC50 in series [1] is 1090 nM. In addition, in series [2], the microsomal CLint was 210 µL/min/mg.

Consider `O=C(COCc1cnccn1)N1CCN(c2ccc(Cl)cc2Cl)CC1`, for which the EC50 in series [1] came out at 5200 nM. For the same compound, in series [2], the microsomal CLint is 4 µL/min/mg.

On to `O=C(COCc1ccncn1)N1CCN(c2ccc(Cl)cc2Cl)CC1`, for which the EC50 in [1] is 2800 nM. The intrinsic metabolic clearance (microsomal CLint) in series [2] was 17 µL/min/mg.

For `O=C(COCc1ncccn1)N1CCN(c2ccc(Cl)cc2Cl)CC1`, in [1], the EC50 came to 18000 nM. Also, the intrinsic clearance (microsomal CLint) in series [2] was found to be 16 µL/min/mg.

As for `O=C(COCc1cscn1)N1CCN(c2ccc(Cl)cc2Cl)CC1`, the EC50 in series [1] came to 290 nM. The microsomal CLint in series [2] was 62 µL/min/mg.

Regarding `O=C(COCc1cncs1)N1CCN(c2ccc(Cl)cc2Cl)CC1`, the EC50 in [1] was found to be 1280 nM. In addition, the microsomal CLint in series [2] was found to be 73 µL/min/mg.

Regarding `O=C(COCc1ccccc1)N1CCN(c2ccccc2)CC1`, the EC50 in series [1] is 7100 nM.

`O=C(COCc1nccs1)N1CCN(c2ccc(Cl)cc2Cl)CC1`: the 50% effective concentration (EC50) in [1] was above 10300 nM. Moreover, in [2], the intrinsic metabolic clearance (microsomal CLint) worked out at 80 µL/min/mg.

As for `O=C(COCc1cccs1)N1CCN(c2ccc(Cl)cc2Cl)CC1`, the half-maximal effective concentration (EC50) in series [1] turned out to be 310 nM. Besides, in series [2], the intrinsic metabolic clearance (microsomal CLint) came to 360 µL/min/mg.

`N#Cc1ccc(COCC(=O)N2CCN(c3ccc(Cl)cc3Cl)CC2)s1`: the half-maximal effective concentration (EC50) in series [1] came to 210 nM. Moreover, in series [2], the microsomal CLint worked out at 110 µL/min/mg.

In the case of `O=C(COCc1ccccc1)N1CCN(c2ccccc2Cl)CC1`, in series [1], the EC50 was 1100 nM. For the same compound, the microsomal CLint in [2] came out at 540 µL/min/mg.

Turning to `O=C(COCc1ccccc1)N1CCN(c2cccc(Cl)c2)CC1`, the EC50 in series [1] was determined as 6700 nM. Further, the microsomal CLint in series [2] was found to be 310 µL/min/mg.

`O=C(COCc1ccccc1)N1CCN(c2ccc(Cl)cc2)CC1`: the concentration giving a half-maximal response (EC50) in series [1] amounted to 350 nM. Moreover, the intrinsic metabolic clearance (microsomal CLint) in [2] came to 290 µL/min/mg.

For the compound `O=C(COCc1ccccc1)N1CCN(c2ccc(F)cc2)CC1`, the 50% effective concentration (EC50) in series [1] turned out to be 1100 nM. Further, in series [2], the intrinsic metabolic clearance (microsomal CLint) amounted to 110 µL/min/mg.

Take `O=C(COCc1ccccc1)N1CCN(c2ccc(Cl)cc2Cl)CC1`: the concentration for a half-maximal effect (EC50) in [1] was found to be 1400 nM. The intrinsic metabolic clearance (microsomal CLint) in [2] is 450 µL/min/mg.

`O=C(COCc1ccccc1)N1CCN(c2ccc(F)cc2F)CC1`: the concentration for a half-maximal effect (EC50) in [1] was 300 nM. For the same compound, the microsomal CLint in [2] was found to be 580 µL/min/mg.

For `O=C(COCc1ccccc1)N1CCN(c2ccc(F)cc2Cl)CC1`, the EC50 in [1] came to 270 nM. The microsomal CLint in series [2] came to 530 µL/min/mg.

With `O=C(COCc1ccccc1)N1CCN(c2cc(Cl)ccn2)CC1`, in [1], the EC50 was 570 nM. Also, in series [2], the microsomal CLint worked out at 130 µL/min/mg.

On to `O=C(COCc1ccccc1)N1CCN(c2ccncc2)CC1`, for which, in series [1], the 50% effective concentration (EC50) was above 25000 nM.

What is called EC50 is the concentration giving half of the maximal effect. By microsomal CLint is commonly meant the capacity of the preparation to metabolise the compound, expressed as a volume cleared per time. In general, clearance refers to the volume of plasma or blood freed of the substance per unit of time. As a reminder, the bioavailability is the share of a dose that reaches the circulation, judged against a reference dose that is usually intravenous. Read a high bioavailability as much systemic uptake. Broadly, the half-life is the time needed for the level to fall by half in the phase considered. Low readings indicate rapid decline, high ones slow decline. The Vd is a proportionality between amount in the body and measured concentration, not a real space. A low value points to little distribution into tissue. By Ki is commonly meant the dissociation constant of the complex between target and ligand, obtained from inhibition or displacement. Low values mean higher affinity, high ones lower affinity.
